The test system of test [1] is Escherichia coli. The experiment in a line: Induction of holo-ACP accumulation in Escherichia coli JT6 pJT5 plasmid expressing AcpH at 100 ug/ml after 3 hrs by Western blotting. In kind it is functional, organism-based. The essentials:
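JT6 cells carrying pJT5 (AcpH under arabinose control), with empty pBAD322 as the vector control, treated with 100 μg/ml N5-Pan. At 3 h, crude cell extracts were run on conformationally sensitive gel electrophoresis. Proteins were electroblotted and probed by Western blot with anti-ACP antibody.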

The subject of test [2] is Escherichia coli. Kind of test: Inhibition of coenzyme A synthesis in acpH null mutant containing Escherichia coli JT6 transformed with pBAD24 plasmid expressing CoaE gene assessed as decrease in acetyl CoA level at 100 ug/ml after 90 mins by HPLC relative to untreated control. In kind it is functional, organism-based.
The test system of test [3] is Escherichia coli. The experiment in a line: Inhibition of coenzyme A synthesis in acpH null mutant containing Escherichia coli JT6 transformed with pBAD24 plasmid expressing CoaA gene assessed as decrease in acetyl CoA level at 100 ug/ml after 90 mins by HPLC relative to untreated control. Type of test: functional, organism-based.
The test system of test [4] is Escherichia coli. The experiment in a line: Inhibition of coenzyme A synthesis in acpH null mutant containing Escherichia coli JT6 transformed with pBAD24 plasmid expressing CoaD gene assessed as decrease in acetyl CoA level at 100 ug/ml after 90 mins by HPLC relative to untreated control. Type of test: functional, organism-based.
Test [5] relates to Escherichia coli. The experiment in a line: Inhibition of coenzyme A synthesis in Escherichia coli JT7 carrying panD deletion assessed as decrease in acetyl CoA level at 100 ug/ml after 90 mins by HPLC relative to untreated control. In kind it is functional. An outline of the steps:
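The culture was split, one half given 100 μg/ml N5-Pan, and both incubated a further 90 min. CoA pools were extracted and analysed by reverse-phase C18 HPLC with internal standards.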

Test [6] relates to Escherichia coli. Kind of test: Induction of ethyldethia-ACP accumulation in Escherichia coli JT6 at 200 ug/ml by gel electrophoresis. In kind it is functional, organism-based. The essentials:
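Exponentially growing E. coli JT6 (UB1005 tolC::Tn10, lacking the outer membrane efflux exit duct) in M9 minimal medium with 0.4% glycerol and 0.1% vitamin-free Casamino Acids. Culture supplemented with 200 μg/ml N5-Pan. ACP species resolved by conformationally sensitive gel electrophoresis.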

The subject of test [7] is Escherichia coli. Kind of test: Antibacterial activity against acpH null mutant containing Escherichia coli JT6 transformed with pJT5 expressing AcpH assessed as microbial growth inhibition. In kind it is functional, organism-based.
In test [8] the test system is Escherichia coli. The experiment in a line: Inhibition of coenzyme A synthesis in acpH null mutant containing Escherichia coli JT6 transformed with pBAD24 plasmid expressing CoaBC gene assessed as decrease in acetyl CoA level at 100 ug/ml after 90 mins by HPLC relative to untreated control. Type of test: functional, organism-based.
For test [9], the system named is Escherichia coli. The experiment in a line: Antibacterial activity against Escherichia coli JT6 assessed as microbial growth inhibition.
In test [10] the test system is Escherichia coli. The experiment in a line: Antibacterial activity against Escherichia coli JT13 deficient in acpH gene assessed as microbial growth inhibition.

SMILES strings stand for the structures. Activity calls are given as the source filed them. The rule behind the calls is not given here. A value given as a limit tells only on which side of the number the result lay.

As for `CCCCCNC(=O)CCNC(=O)[C@H](O)C(C)(C)CO`, the outcome in test [1] and in test [6] was Active. Moreover, the inhibition result in [2], in test [3], in test [4] and in test [8] was “Active” in each case. Further, the “fold change (FC)” value in test [5] is reported as greater than 10. The “growth inhibition (GI)” value in test [7] is “inactive”. The “growth inhibition (GI)” value in [9] and in [10] was “Active” throughout.
